Reference: ChEMBL document CHEMBL2406992, “Validation of inhibitors of an ABC transporter required to transport lipopolysaccharide to the cell surface in Escherichia coli” (2013)
Values after ≈ are worked out from the molar mass of the structure shown. Active and inactive are the calls of the source. The rule behind the calls is not given here.

How the values were obtained:
Escherichia coli [1] = assay: Inhibition of Escherichia coli MC4100 LptBFGC overexpressed in Escherichia coli BL21 (deltaDE3) assessed as inorganic phosphate release at 100 uM after 5 mins by molybdate method
Method in brief: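 Detergent-purified LptBFGC, 0.2 μM in 50 mM Tris-HCl pH 8.0, 500 mM NaCl, 10% glycerol, 0.05% DDM. Preincubated 5 min at 25 °C with 100 μM inhibitor (2% DMSO final). Reaction started with 0.5 mM ATP at 25 °C and stopped in the linear range with 12% SDS. Phosphate was measured by modified molybdate method, relative to uninhibited DMSO control.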

Escherichia coli [2] = assay: Inhibition of Escherichia coli MC4100 His6-tagged LptB overexpressed in Escherichia coli BL21 (deltaDE3) assessed as inorganic phosphate release at 100 uM after 5 mins by molybdate method
Method in brief: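 Single-point assay. Purified His-LptB (7 μM) in 50 mM Tris-HCl pH 8.0, 500 mM NaCl, 10% glycerol was preincubated 5 min at 25 °C with 100 μM inhibitor (2% DMSO final). Started with 1 mM ATP at 25 °C and quenched in the linear range with 12% SDS. Released phosphate was read by molybdate absorbance, relative to a DMSO control.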

Escherichia coli [3] = assay: Antibacterial activity against Escherichia coli NR698 assessed as growth inhibition after 24 hrs by microdilution method; assay type: functional; conditions: NR698, 24 h
Escherichia coli [4] = assay: Antibacterial activity against Escherichia coli MC4100 assessed as growth inhibition after 24 hrs by microdilution method; assay type: functional; conditions: MC4100, 24 h
Escherichia coli [5] = assay: Selectivity ratio of IC50 for Escherichia coli MC4100 LptBFGC to IC50 for Escherichia coli MC4100 His6-tagged LptB
Escherichia coli [6] = assay: Inhibition of Escherichia coli MC4100 LptBFGC overexpressed in Escherichia coli BL21 (deltaDE3) assessed as inorganic phosphate release after 5 mins by molybdate method
Method in brief: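 LptBFGC was expressed from an LptCAB-His6 plasmid in BL21(λDE3) (50 μM IPTG, 2 h, 37 °C) and purified in DDM. Assayed at 0.2 μM in 50 mM Tris-HCl pH 8.0, 500 mM NaCl, 10% glycerol, 0.05% DDM. Varying inhibitor (2% DMSO) was preincubated 5 min at 25 °C, then ATP was added. Quenched in the linear range with SDS. Molybdate phosphate read-out, normalized to DMSO.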

Escherichia coli [7] = assay: Inhibition of Escherichia coli MC4100 His6-tagged LptB overexpressed in Escherichia coli BL21 (deltaDE3) assessed as inorganic phosphate release after 5 mins by molybdate method
Method in brief: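 His-tagged LptB, Ni-NTA and size-exclusion purified, at 7 μM in 50 mM Tris-HCl pH 8.0, 500 mM NaCl, 10% glycerol. Varied inhibitor concentrations (DMSO, 2% final) were preincubated 5 min at 25 °C, then ATP was added at 25 °C. Stopped within the linear range with an equal volume of 12% SDS. Phosphate was read by modified molybdate absorbance and normalized to the DMSO control.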

SMILES	inhibition (Escherichia coli [1])	inhibition (Escherichia coli [2])	MIC (Escherichia coli [3])	MIC (Escherichia coli [4])	Ratio IC50 (Escherichia coli [5])	inhibition (Escherichia coli [6])	inhibition (Escherichia coli [7])
CSc1ccccc1-c1cc2[nH]c3ccc(O)cc3c2c2c1C(=O)NC2=O	Active	Active	25 µM (≈ 9.36 µg/mL)	> 100 µM	–	–	–
O=C1NC(=O)c2c1c(-c1ccccc1Cl)cc1c2c2cc(O)c(OCCCN3CCCC3)cc2n1CCO	Active	Active	100 µM (≈ 53.4 µg/mL)	> 100 µM	–	–	–
Cn1c2cc(S(=O)(=O)CCCN3CCCC3)c(O)cc2c2c3c(c(-c4ccccc4Cl)cc21)C(=O)NC3=O	Active	Active	50 µM (≈ 27.6 µg/mL)	> 100 µM	–	–	–
O=C1NC(=O)c2c1c(-c1c(Cl)cccc1Cl)cc1[nH]c3ccc(O)cc3c21	–	–	12.5 µM (≈ 4.97 µg/mL)	> 100 µM	6	Dose-dependent effect	Dose-dependent effect
O=C1NC(=O)c2c1c(-c1ccccc1Br)cc1[nH]c3ccc(O)cc3c21	Active	Active	12.5 µM (≈ 5.09 µg/mL)	> 100 µM	–	–	–
Cn1c2cc(OCCCN3CCCC3)c(O)cc2c2c3c(c(-c4ccccc4Cl)cc21)C(=O)NC3=O	Active	Active	100 µM (≈ 50.4 µg/mL)	> 100 µM	–	–	–
CN(C)CCCOc1cc2c(cc1O)c1c3c(c(-c4ccccc4Cl)cc1n2C)C(=O)NC3=O	Active	Active	25 µM (≈ 11.9 µg/mL)	> 100 µM	–	–	–
O=C1NC(=O)c2c1c(-c1ccccc1Cl)cc1[nH]c3ccc(O)cc3c21	–	–	25 µM (≈ 9.07 µg/mL)	> 100 µM	–	–	–
